Source: ChEMBL document CHEMBL4368884, “Structure-activity relationship of the cinnamamide family of antibiotic potentiators for methicillin-resistant Staphylococcus aureus (MRSA)” (Medchemcomm, 2018)

How the values were obtained:
[1] = tested on: Staphylococcus aureus; test: Growth inhibition of Staphylococcus aureus MRSA252; type: organism-based; details: in vitro
Method in brief: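 Compound alone was two-fold serially diluted in cation-adjusted Mueller-Hinton II broth containing 2.4% DMSO. Bacteria were inoculated at 5 × 10⁵ CFU mL⁻¹ and incubated at 36 °C for 16–20 h. The MIC was read in triplicate.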

[2] = tested on: Staphylococcus aureus; test: Potentiation of oxacillin-induced antibacterial activity against Staphylococcus aureus MRSA252 assessed as oxacillin MIC at 20 uM (reference value: 256 ug/ml); type: functional
[3] = tested on: Staphylococcus aureus; test: Potentiation of oxacillin-induced antibacterial activity against methicillin/oxacillin/tetracycline-resistant Staphylococcus aureus NRS100 assessed as oxacillin MIC at 20 uM; type: functional
Method in brief: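 Oxacillin MIC measured with the synthetic potentiator held at a fixed 20 μM. Two-fold serial dilution in cation-adjusted Mueller-Hinton II broth containing 2.4% DMSO. Inoculum 5 × 10⁵ CFU mL⁻¹, incubated at 36 °C for 16–20 h. Run in triplicate.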

[4] = tested on: Staphylococcus aureus; test: Potentiation of oxacillin-induced antibacterial activity against Staphylococcus aureus NRS386 assessed as oxacillin MIC at 20 uM; type: functional; details: USA700 NRS386
[5] = tested on: Staphylococcus aureus; test: Potentiation of oxacillin-induced antibacterial activity against Staphylococcus aureus NRS70 assessed as oxacillin MIC at 20 uM; type: functional
[6] = tested on: Staphylococcus aureus; test: Potentiation of oxacillin-induced antibacterial activity against Staphylococcus aureus MRSA252 assessed as fold reduction in oxacillin MIC at 20 uM relative to oxacillin alone; type: functional

`CC(C)c1ccc(S(=O)(=O)N(CCO)c2ccccc2CN(C)C(=O)/C=C/c2ccc(C(F)(F)F)cc2)cc1` was tested, and the “growth inhibition (GI)” value [1] was “Non-Toxic” and the MIC [2] was 32 µg/mL.
In the case of `CN(Cc1ccccc1)Cc1ccccc1N(CCO)S(=O)(=O)c1ccc(C(F)(F)F)cc1`, the “growth inhibition (GI)” value [1] is reported as “Non-Toxic” and the MIC [2] is reported as at least 256 µg/mL.
`Cc1ccc(/C=C/C(=O)N(C)Cc2ccccc2N(CCO)S(=O)(=O)c2ccc(C)cc2)cc1` was tested, and the “growth inhibition (GI)” value [1] was “Non-Toxic” and the MIC [2] was 64 µg/mL.
In the case of `Cc1ccc(S(=O)(=O)N(CCO)c2ccccc2CN(C)C(=O)/C=C/c2ccco2)cc1`, the “growth inhibition (GI)” value [1] is reported as “Non-Toxic” and the MIC [2] is reported as at least 256 µg/mL.
`Cc1ccc(S(=O)(=O)N(CCO)c2ccccc2CN(C)C(=O)/C=C/c2ccc(C(F)(F)F)cc2)cc1` was tested, and the “growth inhibition (GI)” value [1] was “Non-Toxic”, the MIC [2] was 2 µg/mL and the MIC [3] was 4 µg/mL. For the same molecule, the MIC [4] was 4 µg/mL, the MIC [5] was 16 µg/mL and the “fold change (FC)” value [6] was 128.
In the case of `CN(C/C=C/c1ccc(Cl)cc1)Cc1ccccc1N(CCO)S(=O)(=O)c1ccc(Cl)cc1`, the “growth inhibition (GI)” value [1] is reported as “Non-Toxic” and the MIC [2] is reported as 16 µg/mL.
In the case of `CN(Cc1ccccc1N(CCO)S(=O)(=O)c1ccc(C#N)cc1)C(=O)/C=C/c1ccc(C(F)(F)F)cc1`, the “growth inhibition (GI)” value [1] is reported as “Non-Toxic” and the MIC [2] is reported as 32 µg/mL.
In the case of `COc1ccc(S(=O)(=O)N(CCO)c2ccccc2CN(C/C=C/c2ccc(Cl)cc2)CC(C)C)cc1`, the “growth inhibition (GI)” value [1] is reported as “Non-Toxic” and the MIC [2] is reported as 128 µg/mL.
With `CN(C/C=C/c1ccc(Cl)cc1)Cc1ccccc1N(CCO)S(=O)(=O)Cc1ccccc1` the “growth inhibition (GI)” value [1] was “Non-Toxic” and the MIC [2] was at least 256 µg/mL.
`Cc1ccc(S(=O)(=O)N(CCO)c2ccccc2CN(C)C(=O)/C=C/c2cccnc2)cc1` was tested, and the “growth inhibition (GI)” value [1] was “Non-Toxic” and the MIC [2] was at least 256 µg/mL.
With `Cc1ccc(S(=O)(=O)N(CCO)c2ccccc2CN(C)C(=O)/C=C/c2ccc(F)cc2)cc1` the “growth inhibition (GI)” value [1] was “Non-Toxic” and the MIC [2] was at least 256 µg/mL.
`Cc1ccc(S(=O)(=O)N(CCO)c2ccccc2CN(C)C(=O)c2ccc(Cl)cc2)cc1` was tested, and the “growth inhibition (GI)” value [1] was “Non-Toxic” and the MIC [2] was at least 256 µg/mL.
With `Cc1ccc(S(=O)(=O)N(CCO)c2ccccc2CNC(=O)/C=C/c2ccc(C(F)(F)F)cc2)cc1` the “growth inhibition (GI)” value [1] was “Non-Toxic” and the MIC [2] was at least 256 µg/mL.
For `C=CCN(Cc1ccccc1N(CCO)S(=O)(=O)c1ccc(OC)cc1)C(C)C`, the “growth inhibition (GI)” value [1] was “Non-Toxic” and the MIC [2] was at least 256 µg/mL.
With `Cc1ccc(S(=O)(=O)N(CCO)c2ccccc2CN(C)C(=O)/C=C/c2ccc(Br)s2)cc1` the “growth inhibition (GI)” value [1] was “Non-Toxic” and the MIC [2] was at least 256 µg/mL.
With `Cc1ccc(S(=O)(=O)N(CCO)c2ccccc2CN(C)C(=O)/C=C/c2ccc(Cl)cc2Cl)cc1` the “growth inhibition (GI)” value [1] was “Non-Toxic” and the MIC [2] was at least 256 µg/mL.
`Cc1ccc(S(=O)(=O)N(CCO)c2ccccc2CN(C)C(=O)/C=C/c2ccc(-c3ccc(Cl)cc3)o2)cc1` was tested, and the “growth inhibition (GI)” value [1] was “Non-Toxic” and the MIC [2] was at least 256 µg/mL.
With `Cc1ccc(S(=O)(=O)N(CCO)c2ccccc2CN(C)C/C=C/c2ccc(Cl)c(Cl)c2)cc1` the “growth inhibition (GI)” value [1] was “Non-Toxic” and the MIC [2] was 32 µg/mL.
`C=CCN(C)Cc1ccccc1N(CCO)S(=O)(=O)c1ccc(Cl)cc1` was tested, and the “growth inhibition (GI)” value [1] was “Non-Toxic” and the MIC [2] was at least 256 µg/mL.
With `COc1ccc(S(=O)(=O)N(CCO)c2ccccc2CN(C)C/C=C/c2ccc(Cl)cc2)cc1` the “growth inhibition (GI)” value [1] was “Non-Toxic” and the MIC [2] was 128 µg/mL.
In the case of `CN(C/C=C/c1ccccc1)Cc1ccccc1N(CCO)S(=O)(=O)c1ccc(C(F)(F)F)cc1`, the “growth inhibition (GI)” value [1] is reported as “Non-Toxic” and the MIC [2] is reported as 32 µg/mL.
In the case of `COc1ccc(S(=O)(=O)N(CCO)c2ccccc2CN(C)C/C=C/c2ccccc2)cc1`, the “growth inhibition (GI)” value [1] is reported as “Non-Toxic” and the MIC [2] is reported as at least 256 µg/mL.
For `Cc1ccc(S(=O)(=O)N(CCO)c2ccccc2CN(C)C/C=C/c2ccccc2)cc1`, the “growth inhibition (GI)” value [1] was “Non-Toxic” and the MIC [2] was at least 256 µg/mL.
`Cc1ccc(S(=O)(=O)N(CCO)c2ccccc2CN(C)C(=O)/C=C/c2ccc(C(F)(F)F)cc2)cc1F` was tested, and the “growth inhibition (GI)” value [1] was “Non-Toxic”, the MIC [2] was 4 µg/mL and the MIC [3] was 2 µg/mL. The MIC [4] was 8 µg/mL, the MIC [5] was 16 µg/mL and the “fold change (FC)” value [6] was 64.
For `CN(Cc1ccccc1N(CCO)S(=O)(=O)c1ccccc1)C(=O)/C=C/c1ccc(C(F)(F)F)cc1`, the “growth inhibition (GI)” value [1] was “Non-Toxic”, the MIC [2] was 4 µg/mL and the MIC [3] was 2 µg/mL. The MIC [4] was 2 µg/mL, the MIC [5] was 16 µg/mL and the “fold change (FC)” value [6] was 64.
